For series [1], the system named is MCF7. Briefly: Drug uptake in ER expressing MCF7 cells. The note with it: human. In kind it is ADME, cell-based. In short, it runs like this: (§1)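 Cells adhered overnight at 450000 per well, then were exposed to 0.5 µM drug for 1 h (uptake also at 20 and 40 min). They were trypsinized, washed cold, and held on ice in serum-free, phenol red-free RPMI. Flow cytometry: excitation 488 nm, emission 570–600 nm, 10000 cells, mean fluorescence minus drug-free background. Settings were fixed per cell line.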

Series [2] in a line: Drug uptake in MCF7/Adr cells at 500 nM. In kind it is ADME, cell-based. The note with it: human, nci/adr-res, 0.5 µM. In short, it runs like this: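 MCF-7/Adr cells in log phase (RPMI 1640, 10% FBS), plated 450000 cells/well and adhered overnight; exposed to 0.5 μM drug (from 100× DMSO/1% AcOH stock) for 20, 40, 60 min. Cells were trypsinized, quenched and resuspended in cold serum-free, phenol red free RPMI, then held on ice. Flow cytometry: ex 488 nm, em 570–600 nm, 10000 cells; mean fluorescence minus drug-free background.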

A short description of series [3]: Growth inhibition of ER expressing Rtx6 cells after 4 hrs. In kind it is functional. Conditions: Homo sapiens; call rule not given here.
Series [4] is described as follows: Inhibition of DOX-TEG-TAM uptake in ER expressing Rtx6 cells. In kind it is cell-based. Conditions: human. In outline:
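Rtx-6 cells in tamoxifen-free medium got 0.5 µM conjugate for 1 h with or without estradiol at various concentrations. Flow cytometry of anthracycline fluorescence: excitation 488 nm, emission 570–600 nm, 10000 cells. Mean fluorescence minus drug-free background.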

Series [5] concerns MDA-MB-435. Nature of the series: Inhibition of DOX-TEG-TAM uptake in MDA-MB-435 cells. Conditions: human. In kind it is cell-based. In outline:
(§2)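 Competition read by flow cytometry. MDA-MB-435 cells adhered overnight, then given 0.5 µM anthracycline for 1 h with or without tamoxifen at various concentrations (up to 10 µM). Cells trypsinized and kept cold in serum-free, phenol red-free RPMI. Excitation 488 nm, emission 570–600 nm, 10000 cells. Mean fluorescence with drug-free background subtracted.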

Series [6] is described as follows: Drug uptake in ER expressing Rtx6 cells at 500 nM. In kind it is ADME, cell-based. Conditions: human, 0.5 µM. In short, it runs like this: as §1
The target of series [7] is T1, Anti-estrogen binding site (AEBS) (Homo sapiens) (UniProt Q15125+Q9UBM7). Briefly: Displacement of 5 nM [3H]tamoxifen from AEBS in MCF7 cell lysate relative to E/Z-4-hydroxytamoxifen. In kind it is cell-free. In short, it runs like this: (§3)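 AEBS source: MCF-7 cell lysate (sonicated, 12000g supernatant, diluted to 2.0 mg/mL protein, pH 7.4 lysis buffer with molybdate and protease inhibitors). [3H]tamoxifen at 5, 0.5 or 0.05 nM, with 1000 nM estradiol to saturate ER, plus cold competitor; 18 h at 4 °C. Dextran-coated charcoal strip, scintillation counting. Binding expressed relative to E/Z-4-OHT from reduction of bound tritium; competitors in duplicate.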

Series [8] relates to MCF7. Nature of the series: Drug uptake in MCF7 cells at 500 nM for 1 hr relative to MDA-MB-435 cells. In kind it is ADME, cell-based. Conditions: human, mcf7, 1 h, 0.5 µM. In short, it runs like this: as §1
Series [9] deals with T1, Anti-estrogen binding site (AEBS) (Homo sapiens). Briefly: Binding affinity at AEBS. In kind it is protein-complex assay. In outline: as §3
Series [10] relates to MDA-MB-231 (Homo sapiens). Nature of the series: Drug uptake in MDA-MB-231 cells at 500 nM for 1 hr relative to MDA-MB-435 cells. The note with it: mda-mb-231, 1 h, 0.5 µM.
Series [11] addresses T1, Anti-estrogen binding site (AEBS) (Homo sapiens). Briefly: Displacement of 0.05 nM [3H]tamoxifen from AEBS in MCF7 cell lysate relative to E/Z-4-hydroxytamoxifen. In kind it is cell-free. In outline: as §3
For series [12] the target is unchanged. Briefly: Displacement of 0.5 nM [3H]tamoxifen from AEBS in MCF7 cell lysate relative to E/Z-4-hydroxytamoxifen. In kind it is cell-free. In outline: as §3
The subject of series [13] is MDA-MB-435. Nature of the series: Decrease in DOX-TEG-TAM uptake in MDA-MB-435 cells after 1 hr. In kind it is ADME, cell-based. The note with it: human, mda-mb-435, 1 h. In short, it runs like this:
as §2

Series [14] has as its system MDA-MB-435. Briefly: Decrease doxorubicin-saliform uptake in MDA-MB-435 cells at 10 uM after 1 hr relative to DOX-TEG-TAM. Set-up: scale not given: the % may be the effect or the level left. In kind it is ADME, cell-based. Conditions: human, mda-mb-435, 1 h. In short, it runs like this: as §2
For series [15], the system named is MDA-MB-435. Briefly: Decrease in doxorubicin uptake in MDA-MB-435 cells at 10 uM after 1 hr relative to DOX-TEG-TAM. In kind it is ADME, cell-based. Conditions: human, mda-mb-435, 1 h. Set-up: scale not given: the % may be the effect or the level left. In short, it runs like this:
as §2

Series [16] deals with MDA-MB-435. Briefly: Decrease DOX-TEG-TAM uptake in MDA-MB-435 cells at 10 uM after 1 hr relative to control. In kind it is ADME, cell-based. Set-up: scale not given: the % may be the effect or the level left. The note with it: human, mda-mb-435, 1 h. In short, it runs like this:
as §2

pIC50: −log10 of the molar value.

Take `COc1cccc2c1C(=O)c1c(O)c3c(c(O)c1C2=O)C[C@@](O)(C(=O)CO)C[C@@H]3O[C@H]1C[C@H](NCNC(=O)c2ccccc2O)[C@H](O)[C@H](C)O1`: the entries for the “Relative Fluorescent Unit” value (in the series with MCF7 [1]; in [2]) were 16 and 1, respectively. For the same molecule, the negative logarithm of the IC50 (pIC50) in series [3] is 7.21.

As for `C[C@]12CC[C@@H]3c4ccc(O)cc4CC[C@H]3[C@@H]1CC[C@@H]2O` [ESTRADIOL], the Activity entry in series [4] is “Dose-dependent effect”; with MDA-MB-435 [5], “Not Active”.

For the molecule `CC/C(=C(/c1ccc(O)cc1)c1ccc(OCCN(C)CCOCCOCCO/N=C/c2ccc(O)c(C(=O)NCN[C@H]3C[C@H](O[C@H]4C[C@](O)(C(=O)CO)Cc5c(O)c6c(c(O)c54)C(=O)c4c(OC)cccc4C6=O)O[C@@H](C)[C@H]3O)c2)cc1)c1ccccc1`, the figures for the “Relative Fluorescent Unit” value (with MCF7 [1]; in series [6]) were 25 and 14, respectively. Further, the Activity in series [7] came to 48%; in series [9], 60%; in series [11], 70%; in series [12], 72%. For the same molecule, the Drug uptake (in the series with MCF7 [8]; in [10]) was 25% throughout. Moreover, the pIC50 in series [3] was 7.17.

For `CC/C(=C(\c1ccccc1)c1ccc(OCCN(C)C)cc1)c1ccccc1` [TAMOXIFEN], the Activity entry in the series on MDA-MB-435 [13] was “Dose-dependent effect”; in the series on MDA-MB-435 [14] it was 6%; in the series with MDA-MB-435 [15], 8%; in the series with MDA-MB-435 [16], 47%.

(Values after ChEMBL document CHEMBL1149277, “Antiestrogen binding site and estrogen receptor mediate uptake and distribution of 4-hydroxytamoxifen-targeted doxorubicin-formaldehyde conjugate in breast cancer cells” (J Med Chem, 2004).)
